In ChEMBL document CHEMBL1269008, “Electron density guided fragment-based lead discovery of ketohexokinase inhibitors” (J Med Chem, 2010):
Converted amounts (≈) assume the structure as drawn.

Assays:
Cytochrome P450 1A2 = target: T1, Cytochrome P450 1A2 (Homo sapiens, UniProt P05177); assay: Inhibition of human recombinant CYP1A2; assay type: ADME
T1 sequence (P05177 whole entry): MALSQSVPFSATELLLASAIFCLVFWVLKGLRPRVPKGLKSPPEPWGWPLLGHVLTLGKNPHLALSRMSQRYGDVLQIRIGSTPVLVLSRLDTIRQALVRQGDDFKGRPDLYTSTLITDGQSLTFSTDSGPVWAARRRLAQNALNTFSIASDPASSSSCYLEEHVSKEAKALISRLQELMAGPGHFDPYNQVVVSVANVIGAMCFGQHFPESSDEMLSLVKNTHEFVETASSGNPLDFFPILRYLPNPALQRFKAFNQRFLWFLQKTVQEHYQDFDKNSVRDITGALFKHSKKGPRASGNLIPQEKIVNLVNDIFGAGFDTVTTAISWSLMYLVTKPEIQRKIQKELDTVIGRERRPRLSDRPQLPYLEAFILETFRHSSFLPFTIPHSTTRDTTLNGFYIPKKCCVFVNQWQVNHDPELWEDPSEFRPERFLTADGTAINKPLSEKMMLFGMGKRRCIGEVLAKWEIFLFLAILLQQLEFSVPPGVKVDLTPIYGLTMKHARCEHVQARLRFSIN

Cytochrome P450 3A4 = Cytochrome P450 3A4 (Homo sapiens, UniProt P08684); assay: Inhibition of human recombinant CYP3A4; assay type: ADME
Sequence of Cytochrome P450 3A4 (P08684 whole entry): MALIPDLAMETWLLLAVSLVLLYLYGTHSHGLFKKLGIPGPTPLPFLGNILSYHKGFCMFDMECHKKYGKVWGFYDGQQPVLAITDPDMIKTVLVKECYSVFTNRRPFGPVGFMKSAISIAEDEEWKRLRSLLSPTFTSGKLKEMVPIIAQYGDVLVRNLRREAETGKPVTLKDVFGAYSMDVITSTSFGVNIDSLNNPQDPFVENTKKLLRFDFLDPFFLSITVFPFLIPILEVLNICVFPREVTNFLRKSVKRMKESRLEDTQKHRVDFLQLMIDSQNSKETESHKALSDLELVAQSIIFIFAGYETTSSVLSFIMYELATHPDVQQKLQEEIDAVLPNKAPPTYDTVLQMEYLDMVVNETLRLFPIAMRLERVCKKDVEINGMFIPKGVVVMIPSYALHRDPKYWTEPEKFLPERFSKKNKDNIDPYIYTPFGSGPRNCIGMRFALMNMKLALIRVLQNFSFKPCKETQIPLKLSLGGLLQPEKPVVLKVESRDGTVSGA

Cytochrome P450 2C9 = Cytochrome P450 2C9 (Homo sapiens, UniProt P11712); assay: Inhibition of human recombinant CYP2C9; assay type: ADME
Sequence of Cytochrome P450 2C9 (P11712 whole entry): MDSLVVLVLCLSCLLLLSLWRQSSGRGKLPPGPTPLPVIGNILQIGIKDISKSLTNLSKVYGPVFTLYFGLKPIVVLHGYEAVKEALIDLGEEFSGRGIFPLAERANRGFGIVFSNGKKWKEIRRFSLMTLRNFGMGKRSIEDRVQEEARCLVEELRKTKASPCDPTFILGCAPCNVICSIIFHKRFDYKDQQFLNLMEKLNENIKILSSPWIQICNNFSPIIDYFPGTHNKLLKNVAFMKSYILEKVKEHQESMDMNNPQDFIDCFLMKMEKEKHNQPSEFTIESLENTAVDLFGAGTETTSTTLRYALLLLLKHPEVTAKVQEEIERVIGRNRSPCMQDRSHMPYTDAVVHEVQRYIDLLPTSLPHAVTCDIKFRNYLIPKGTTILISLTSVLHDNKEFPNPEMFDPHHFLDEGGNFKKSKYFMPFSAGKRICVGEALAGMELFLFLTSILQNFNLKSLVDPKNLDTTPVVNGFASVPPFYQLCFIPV

Cytochrome P450 2C19 = Cytochrome P450 2C19 (Homo sapiens, UniProt P33261); assay: Inhibition of human recombinant CYP2C19; assay type: ADME
Sequence of Cytochrome P450 2C19 (P33261 whole entry): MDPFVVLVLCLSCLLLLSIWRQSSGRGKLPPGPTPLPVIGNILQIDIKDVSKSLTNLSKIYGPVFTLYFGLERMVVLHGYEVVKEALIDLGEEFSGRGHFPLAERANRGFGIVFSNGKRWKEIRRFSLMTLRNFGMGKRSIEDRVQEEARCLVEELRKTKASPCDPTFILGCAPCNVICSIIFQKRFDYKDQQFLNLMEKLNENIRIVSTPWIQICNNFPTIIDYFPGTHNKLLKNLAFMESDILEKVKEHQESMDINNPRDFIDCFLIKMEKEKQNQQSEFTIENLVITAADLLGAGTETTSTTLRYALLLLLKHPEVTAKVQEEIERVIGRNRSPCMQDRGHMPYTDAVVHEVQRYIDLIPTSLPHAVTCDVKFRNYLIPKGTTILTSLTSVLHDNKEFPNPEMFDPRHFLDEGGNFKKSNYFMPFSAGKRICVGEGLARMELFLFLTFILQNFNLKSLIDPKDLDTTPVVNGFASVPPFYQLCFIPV

Cytochrome P450 2D6 = Cytochrome P450 2D6 (Homo sapiens, UniProt P10635); assay: Inhibition of human recombinant CYP2D6; assay type: ADME
Sequence of Cytochrome P450 2D6 (P10635 whole entry): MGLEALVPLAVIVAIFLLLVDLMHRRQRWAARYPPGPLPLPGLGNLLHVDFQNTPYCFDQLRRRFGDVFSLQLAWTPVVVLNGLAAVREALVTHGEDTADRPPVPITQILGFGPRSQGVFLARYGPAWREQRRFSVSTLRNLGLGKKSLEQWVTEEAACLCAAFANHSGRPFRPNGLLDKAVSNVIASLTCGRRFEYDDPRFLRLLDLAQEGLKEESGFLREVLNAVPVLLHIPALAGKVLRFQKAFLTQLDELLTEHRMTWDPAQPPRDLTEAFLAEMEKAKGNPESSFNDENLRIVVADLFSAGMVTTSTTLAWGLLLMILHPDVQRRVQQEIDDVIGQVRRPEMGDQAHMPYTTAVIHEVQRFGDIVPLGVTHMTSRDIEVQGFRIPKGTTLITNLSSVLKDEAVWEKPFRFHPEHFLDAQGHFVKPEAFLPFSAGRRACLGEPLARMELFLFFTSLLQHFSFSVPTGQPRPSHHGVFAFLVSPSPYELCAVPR

[1] = Metabolic stability in human liver microsomes after 10 mins; assay type: ADME, Microsome; settings: read-out: Stability
[2] = Metabolic stability in rat liver microsomes after 10 mins; assay type: ADME, Microsome; settings: read-out: Stability
[3] = Aqueous solubility of the compound in phosphate buffered saline at pH 7.4; assay type: physicochemical
[4] = Aqueous solubility of the compound in phosphate buffered saline at pH 2; assay type: physicochemical
[5] = Aqueous solubility of the compound in water; assay type: physicochemical
[6] = Aqueous solubility of the compound in […]; assay type: physicochemical
[7] = Permeability from apical to basolateral side of human Caco-2 cells; assay type: ADME, cell-based
Summary of the method: (§1)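 Caco-2 monolayers cultured 21 days on Transwells. Compound at 10 μM in HBSS with 25 mM HEPES pH 7.4, added to the apical or basolateral side. Lucifer Yellow in donor buffer checked monolayer integrity. After 1 h at 37 °C, both chambers were sampled into acetonitrile with internal standard and measured by LC-MS/MS to calculate Papp.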

[8] = Permeability from basolateral to apical side of human Caco-2 cells; assay type: ADME, cell-based; summary of the method: as §1
[9] = Oral bioavailability in Sprague-Dawley rat at 10 mg/kg; assay type: ADME, organism-based; settings: in vivo
Summary of the method: (§2)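 Male SPF Sprague-Dawley rats (~250 g), n=4. HCl salt dissolved in 20% HPBCD, adjusted to pH 4.5 with NaOH. 10 mg/kg by gastric intubation. Blood sampled at 0.5, 1, 2, 4, 8 and 24 h. Parameters derived from each animal's plasma concentration-time profile by limited PK analysis.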

[10] = Cmax in Sprague-Dawley rat at 10 mg/kg, po; assay type: ADME, organism-based; set-up: dose 10 mg/kg, route oral; settings: in vivo; summary of the method: as §2
[11] = AUClast in Sprague-Dawley rat at 10 mg/kg, po; assay type: ADME, organism-based; set-up: time 0 - last, dose 10 mg/kg, route oral; settings: plasma; summary of the method: as §2
[12] = Clearance in Sprague-Dawley rat at 2 mg/kg, iv and 10 mg/kg, po; assay type: ADME, organism-based; settings: in vivo
Summary of the method: (§3)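 Male SPF Sprague-Dawley rats (~250 g), n=4, vehicle 20% HPBCD at pH 4.5. Dosing was 2.0 mg/kg iv into the jugular vein, with blood taken at 7 and 20 min and 1, 2, 4, 8 and 24 h. Oral arm was 10 mg/kg by gastric intubation. Parameters came from each animal's plasma profile.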

[13] = Volume of distribution in Sprague-Dawley rat at 2 mg/kg, iv and 10 mg/kg, po; assay type: ADME, organism-based; settings: in vivo; summary of the method: as §3
[14] = Inhibition of PKA at 10 uM
Summary of the method: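 Commercial panel of 200 protein kinases, with compound at 10 μM and ATP at 10 μM. Percent inhibition is from a single concentration.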

[15] = target: T2, 5-hydroxytryptamine receptor 1A (Homo sapiens) (UniProt P08908); assay: Inhibition of 5HT1A at 10 uM
T2 sequence (whole entry): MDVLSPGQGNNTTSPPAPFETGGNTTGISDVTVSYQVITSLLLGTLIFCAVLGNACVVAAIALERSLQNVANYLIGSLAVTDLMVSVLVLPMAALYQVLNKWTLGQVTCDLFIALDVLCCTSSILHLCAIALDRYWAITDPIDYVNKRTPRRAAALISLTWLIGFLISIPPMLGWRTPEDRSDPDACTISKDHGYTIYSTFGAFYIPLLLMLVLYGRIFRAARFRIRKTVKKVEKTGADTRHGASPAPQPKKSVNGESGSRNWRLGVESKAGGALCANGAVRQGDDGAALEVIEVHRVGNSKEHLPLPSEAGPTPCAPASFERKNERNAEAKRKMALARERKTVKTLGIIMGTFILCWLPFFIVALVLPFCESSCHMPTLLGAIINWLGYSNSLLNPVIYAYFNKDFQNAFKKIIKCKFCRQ

[16] = target: 5-hydroxytryptamine receptor 2B (Homo sapiens) (UniProt P41595); assay: Inhibition of 5HT2B at 10 uM
Sequence of 5-hydroxytryptamine receptor 2B (Homo sapiens) (P41595 whole entry): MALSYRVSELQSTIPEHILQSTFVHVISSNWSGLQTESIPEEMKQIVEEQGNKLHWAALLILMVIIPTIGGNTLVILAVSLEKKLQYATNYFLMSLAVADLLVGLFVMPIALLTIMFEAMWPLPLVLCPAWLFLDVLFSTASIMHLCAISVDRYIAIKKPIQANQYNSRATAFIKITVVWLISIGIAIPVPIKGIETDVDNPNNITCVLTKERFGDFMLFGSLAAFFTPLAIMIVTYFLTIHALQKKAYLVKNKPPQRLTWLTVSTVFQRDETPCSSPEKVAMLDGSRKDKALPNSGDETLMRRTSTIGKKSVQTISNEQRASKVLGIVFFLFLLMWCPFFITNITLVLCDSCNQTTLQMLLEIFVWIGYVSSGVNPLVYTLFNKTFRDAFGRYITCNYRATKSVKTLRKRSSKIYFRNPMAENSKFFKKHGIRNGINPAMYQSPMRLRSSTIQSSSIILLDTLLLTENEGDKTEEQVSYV

[17] = target: 5-hydroxytryptamine receptor 7 (Homo sapiens) (UniProt P34969); assay: Inhibition of 5HT7 at 10 uM
Sequence of 5-hydroxytryptamine receptor 7 (Homo sapiens) (P34969 whole entry): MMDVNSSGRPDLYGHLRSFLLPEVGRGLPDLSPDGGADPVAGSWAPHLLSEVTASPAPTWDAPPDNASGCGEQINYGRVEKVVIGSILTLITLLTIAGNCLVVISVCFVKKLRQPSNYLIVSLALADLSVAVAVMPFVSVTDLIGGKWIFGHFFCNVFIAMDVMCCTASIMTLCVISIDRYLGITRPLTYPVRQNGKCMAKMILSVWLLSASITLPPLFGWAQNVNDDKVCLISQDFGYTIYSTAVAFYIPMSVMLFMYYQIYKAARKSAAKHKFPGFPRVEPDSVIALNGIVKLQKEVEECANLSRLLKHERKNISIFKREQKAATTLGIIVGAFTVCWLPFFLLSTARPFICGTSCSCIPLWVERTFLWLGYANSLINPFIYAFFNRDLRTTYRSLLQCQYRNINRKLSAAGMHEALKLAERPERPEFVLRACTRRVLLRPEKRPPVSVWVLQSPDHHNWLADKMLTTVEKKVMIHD

CSc1nn(-c2ccccc2)c2cc(NC(=O)C3CCNCC3)ccc12
IC50 (Cytochrome P450 1A2): > 10 µM
IC50 (Cytochrome P450 3A4): > 10 µM
IC50 (Cytochrome P450 2C9): > 10 µM
IC50 (Cytochrome P450 2C19): > 10 µM
IC50 (Cytochrome P450 2D6): > 10 µM
remaining at 10 min [1]: 96%
remaining at 10 min [2]: 95%
solubility [3]: 45.2 µM (≈ 16.6 µg/mL)
solubility [4]: 35.3 µM (≈ 12.9 µg/mL)
solubility [5]: 40.7 µM (≈ 14.9 µg/mL)
solubility [6]: 40 µM (≈ 14.7 µg/mL)
Papp A→B [7]: 1.65 ×10⁻⁶ cm/s
Papp B→A [8]: 9.47 ×10⁻⁶ cm/s
bioavailability [9]: 75.4%
Cmax [10]: 529 ng/mL
AUC(0-t) [11]: 9030 ng·h/mL
clearance [12]: 11.6 mL/min/kg
Vd [13]: 8.53 L/kg
inhibition [14]: 99%
inhibition [15]: 83%
inhibition [16]: 91%
inhibition [17]: 95%
